# Source: PubChem BioAssay
# Shown are actives, neighbours in structure and some others; about 3.6% of the full set was active somewhere.
# T cruzi repl – blocks replication of Trypanosoma cruzi; T. cruzi beta-gal in NIH3T3, luminescence, 90 h; inhibition, % (test concentration not listed); actives 1.4% (n = 300,000); AID 1885;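 active = mean inhibition across valid replicates above about 55%, limit read from the data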;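 note: signal also drops with host cell toxicity which is not excluded here; 0% = plate median of DMSO wells and 100% = zero luminescence signal; higher percent means less beta-gal luminescence so fewer parasites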
#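 System: Mouse NIH/3T3 fibroblasts infected with β-gal-expressing T. cruzi Tulahuen C4 | Quantity: NIH/3T3 cells, 5,000 per well | Reagent: 5000 reporter trypomastigotes per well | Dosing: Compound pinned at 50 nL/well, DMSO | Schedule: 3 h host attachment, then at least 90 h co-culture | Detection: GalScreen luminescence, 60 min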
# PfHsp90 yeast 2 – inhibits growth of yeast expressing Plasmodium falciparum Hsp90; inhibition, % at 9.4 µM; actives 0.32% (n = 310,000); AID 504621; S. cerevisiae expressing PfHsp90, BacTiter-Glo ATP, 48 h; yeast lacking PDR1 and PDR3 efflux regulators;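 active = every replicate shows inhibition above about 80%, whatever the replicate mean, limit read from the data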;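 note: 0% = DMSO neutral controls and 100% = 20 µM radicicol positive controls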
# SKKanGAS inh – inhibitors of SKKanGAS S. pyogenes growth in kanamycin (SK-promoter or general growth effect) | actives 1.3% (n = 300,000) | inhibition, % at 7.5 µM | BacTiter-Glo, 6 h;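 active = mean replicate score, as percent of positive control median, at least 50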;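 note: strain carries kanamycin resistance gene driven by streptokinase promoter and grows in 40 µg/ml kanamycin; loss of luminescence reflects streptokinase promoter inhibition or plain growth inhibition; 0% = median of DMSO wells and 100% = positive control at its reference dose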
# HIF act – HIF pathway transcriptional activation; AID 1910; U2OS HRE-luciferase reporter, luminescence; normalized: DMSO 0%, desferrioxamine 100%; actives 0.32% (n = 300,000); activation, % at 7.5 µM (by protocol);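 active = mean activation of at least 10% of the iron chelator positive control signal, with at least half of replicates also reaching 10%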
# Beta cell apopt – beta cell apoptosis inhibition; INS-1E cytokine-induced death, ATP luminescence, 48 h; percent of positive-control rescue, neutral wells zero; protection from apoptosis, % (no concentration beside the values); actives 0.8% (n = 300,000); AID 435005;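 active = Every replicate reaches about 75%, or at least half do and their mean reaches it too, limit read from the data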;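 note: 0% = cytokine-treated negative control wells and 100% = positive control rescue; higher means more ATP so stronger rescue from cytokine killing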
# CSC inhib – blocks cancer stem cells. cancer stem cell-like cells viability, luminescence. inhibition, % at 7.5 µM. actives 1.1% (n = 300,000); in the data active = inhibition above about 75%; tested in HMLE shEcad cells
# An asterisk follows results filed as active; ? = inconclusive; . = no result shown.
SMILES,T cruzi repl,PfHsp90 yeast 2,SKKanGAS inh,HIF act,Beta cell apopt,CSC inhib
CCN1/C(=C/c2ccc3ccccc3[n+]2CCCS(=O)(=O)[O-])C=Cc2cc(C)ccc21,3,16,15,-2,30,19
COc1cc2cnc(-c3ccccc3)c(-c3cccc(C(F)(F)F)c3)c2cc1OC,.,-37,.,.,4,128*
CCN1CCCC1CN(Cc1cc2ccc(C)cc2[nH]c1=O)C(=S)Nc1ccc(F)cc1 (centres undefined),27,94*,-11,-6,5,-6
O=C(O)c1ccc(NC2=C/C(=N/S(=O)(=O)c3ccccc3)c3ccccc3C2=O)cc1,.,-30,.,.,.,.
CN(Cc1nccn1C)C(=O)c1ccc(OC2CCN(CCc3ccccc3)CC2)cc1,-14,6,-1,0,2,-1
CS(=O)(=O)c1ccc2nc(NC(=O)c3ccc(NS(=O)(=O)c4cccc([N+](=O)[O-])c4)cc3)sc2c1,-10,-4,62*,0,-2,18
CCN(CC)c1ccc(/C=N/NC(=S)NCc2ccccc2)c(O)c1,48,1,64*,6,83*,46
c1ccc(CCn2nnnc2C(c2cccnc2)N2CCN(c3ccccc3)CC2)cc1 (centres undefined),74*,28,0,0,6,16
COCCn1c(-c2cc(OC)c(OC)c(OC)c2)nc2oc3cc(OC)ccc3c(=O)c2c1=O,2,.,55*,0,6,-8
CCOC(=O)C1=C(COC(=O)/C=C/c2cccc(F)c2)NC(=O)NC1C (centres undefined),.,-4,.,.,4,.
Cc1ccc(C2Oc3ccccc3C3=C2C(c2cccs2)n2ncnc2N3)cc1 (centres undefined),36,-28,100*,2,21,61
CC(=O)N1CC2(NC(=O)c3ccccc3N2)c2ccccc21 (centres undefined),-2,12,-1,0,-4,-11
C=CCCc1ccc(C#N)c(SCc2c(C(=O)OCC)c3cc(OC(C)=O)c(Br)cc3n2C)n1,28,-53,-9,-1,110*,1
CC1CCc2c(sc(NS(=O)(=O)c3ccccc3)c2C(=O)OC(C)C)C1 (centres undefined),-10,10,95*,0,1,-6
Oc1ccccc1/C=N/NC(=S)NC1CC2CC1C1C=CCC21 (centres undefined),-19,-22,93*,3,28,100*
O=C(CCCCl)NC1=NN(c2ccccc2)C(=O)C1,.,-1,.,.,0,8
CCN(CC)C(=O)C1CCCN(C(=O)Nc2ccc(NC(=O)N3CCCC(C(=O)N(CC)CC)C3)cc2)C1 (centres undefined),-19,-4,-13,0,-10,-7
COc1cc(CN2CCN(S(=O)(=O)c3ccccc3)CC2)cc(OC)c1OC,-1,3,-5,1,-5,-17
COc1ccc(SC[C@H](C)CN2CC[C@H](NC(=O)OCc3ccccc3)CCC2=O)cc1,.,-7,.,.,-5,20
O=C(c1cccs1)C1CCCN(Cc2nc(Cc3ccccc3F)no2)C1 (centres undefined),15,.,10,0,3,-9
C#CCn1cc(/C=N/NC(=O)COc2cccc3cccnc23)c2ccccc21,6,-25,4,0,-2,4
Cc1cc(Br)ccc1S(=O)(=O)NCc1ccccc1,-13,-6,18,0,1,7
COc1ccc(NC(=O)Nc2ccc3c(c2)C(=O)N([C@@H](C)CO)C[C@@H](C)[C@@H](CN(C)S(=O)(=O)c2cn(C)cn2)O3)cc1,.,-9,.,.,.,.
CC(C)NC(=O)Nc1ccc2c(c1)C(=O)N([C@H](C)CO)C[C@@H](C)[C@@H](CN(C)C(=O)NC1CCCCC1)O2,.,7,.,.,-9,15
O=C1NC(=S)S/C1=C\c1cccc([N+](=O)[O-])c1,.,-18,.,.,.,.
SMILES,T cruzi repl,PfHsp90 yeast 2,SKKanGAS inh,HIF act,Beta cell apopt,CSC inhib
CN(C)c1ccc(-c2cc3ccccc3c(=O)o2)cc1,.,-15,.,.,-5,10
O=C(CC1C(=O)NCCN1Cc1ccc(-c2ccccc2)cc1)NC1CCC1 (centres undefined),-6,11,-4,0,116*,14
COc1ccc(N(Cc2ccccc2)C(=O)CSc2nnc(Cn3nnc4ccccc43)o2)cc1,20,-3,4,0,7,.
CCN1c2ccccc2NC2N=C(OC)C(c3ccccc3)C21 (centres undefined),-14,.,4,0,111*,1
CC1=C/C(=N\NC(=S)NCCc2ccccc2)CC(C)(C)C1,19,-1,52*,3,3,59
Cc1cccc(NC(=O)CSCC(=O)N(C)CCOc2ccc(Cl)cc2)c1,13,.,-2,-1,.,-7
Cc1ccc(S(=O)(=O)N2CCCCC2)cc1C(=O)OC(C)C(=O)NC1CCCCC1C (centres undefined),.,-8,.,.,.,.
c1ccc(OCCCn2ccnc2)cc1,-17,16,1,-1,-3,13
Oc1oc(-c2ccco2)nc1C=Nc1ccccc1,16,4,-5,2,-9,-4
CNCCCOc1ccc(Cl)cc1C(C)(C)C,55*,19,-13,0,.,26
CC(C)(C)[C@@H]1CCC(=O)N(CC[C@H](Sc2ccc(Br)cc2)c2ccccc2)CC1,.,-11,.,.,8,108*
O=C(NCc1ccco1)c1nc2c(nnn2Cc2ccccc2Cl)c(=O)[nH]1,10,-77,2,0,10,94*
CCCCCn1c2c(c(=N)c3ccccc31)CCC2,59*,6,1,1,23,12
O=C(CSc1nnc(-c2cccc(Br)c2)o1)N1CCNC1=O,.,-11,.,.,-8,5
CC(C)(C)c1nnc(N/N=C/c2cc(Br)ccc2O)n(N)c1=O,-31,105*,78*,3,95*,112*
CC(=O)Nc1ncnc2c1c(-c1ccc(Cl)cc1)nn2C(C)(C)C,61*,-20,0,0,-1,19
O=C(N/N=C/c1ccc([N+](=O)[O-])o1)c1ccncc1,22,.,10,-1,-24,-5
Cc1ccccc1N(C(=O)c1csnn1)C(C(=O)NC1CCCC1)c1ccncc1 (centres undefined),0,-3,23,0,1,-11
O=C(Nc1ccc(OC(F)(F)F)cc1)N1CCN(c2ccnc3cc(Cl)ccc23)CC1,64*,-22,65*,-1,68,64
O=C(COc1ncnc2ccc(Br)cc12)Nc1ccc(N2CCOCC2)cc1,12,1,-3,-1,2,7
Cc1ccc(C(=O)Nc2cccc(NC(=O)c3cccs3)c2)c(C)c1,24,0,12,0,10,11
COc1cccc(/C=C/C(=C2/C(=O)N(c3ccccc3)N=C2C)c2ccccc2)c1OC,50,-2,-6,0,9,50
COc1ccc(Cn2c(=S)[nH]c3cc(C(=O)N4CCN(c5ccccc5)CC4)ccc3c2=O)cc1,6,-21,28,0,-1,-11
COc1cc(/C=C/C(=O)c2ccc([N+](=O)[O-])o2)ccc1O,?,112*,72*,3,115*,5
Cc1ncc2c(n1)-c1cc(F)ccc1SC2,?,-23,2,-1,-6,-3
